Laboratory results published in ChEMBL document CHEMBL1157609, “Discovery of vaniprevir (MK-7009), a macrocyclic hepatitis C virus NS3/4a protease inhibitor” (J Med Chem, 2010).

Test system: Hepatitis C virus
Experiment: Antiviral activity against HCV Con1 infected in human HuH7 cells assessed as inhibition of viral replication after 24 hrs by replicon assay in presence of 50% normal human serum
Assay type: functional, organism-based, Hepacivirus hominis
Conditions: Con1, Huh-7, 24 h
In short: (§1)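 Huh-7 cells stably carrying a bicistronic replicon (1b con1 or 2a JFH) seeded at 20000 cells/well and held 24 h at 37 °C/5% CO2 in DMEM with 10% FBS or 50% NHS. Compound added in DMSO (1% final) for a further 24 h. Cells fixed and permeabilized. Replicon RNA quantified by in situ hybridization of a radiolabeled neomycin-resistance probe (50 °C, 18 h), followed by RNase A treatment.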

| Structure (SMILES) | IC50 |
| --- | --- |
| C=C[C@@H]1C[C@]1(NC(=O)[C@@H]1C[C@@H]2CN1C(=O)[C@H](C1(C)CCCCC1)NC(=O)OCCC/C=C/c1cccc3c1CN(C3)C(=O)O2)C(=O)NS(=O)(=O)C1CC1 | 38 nM |
| C=C[C@@H]1C[C@]1(NC(=O)[C@@H]1C[C@@H]2CN1C(=O)[C@H](C(C)(C)C)NC(=O)OCCCC/C=C/c1cccc3c1CN(C3)C(=O)O2)C(=O)NS(=O)(=O)C1CC1 | 19 nM |
| C=C[C@@H]1C[C@]1(NC(=O)[C@@H]1C[C@@H]2CN1C(=O)[C@H](CCCC)NC(=O)OCCC/C=C/c1cccc3c1CN(C3)C(=O)O2)C(=O)NS(=O)(=O)C1CC1 | 26 nM |
| C=C[C@@H]1C[C@]1(NC(=O)[C@@H]1C[C@@H]2CN1C(=O)[C@H](C1CCCCC1)NC(=O)OCCC/C=C/c1cccc3c1CN(C3)C(=O)O2)C(=O)NS(=O)(=O)C1CC1 | 24 nM |
| C=C[C@@H]1C[C@]1(NC(=O)[C@@H]1C[C@@H]2CN1C(=O)[C@H](C(C)(C)C)NC(=O)OCCCCC/C=C/c1cccc3c1CN(C3)C(=O)O2)C(=O)NS(=O)(=O)C1CC1 | 23 nM |
| C=C[C@@H]1C[C@]1(NC(=O)[C@@H]1C[C@@H]2CN1C(=O)[C@H](C(C)(C)C)NC(=O)OCCC/C=C/c1cccc3c1CN(CC3)C(=O)O2)C(=O)NS(=O)(=O)C1CC1 | 140 nM |
| C=C[C@@H]1C[C@]1(NC(=O)[C@@H]1C[C@@H]2CN1C(=O)[C@H](C1CCCC1)NC(=O)OCCC/C=C/c1cccc3c1CN(C3)C(=O)O2)C(=O)NS(=O)(=O)C1CC1 | 23 nM |
| C=C[C@@H]1C[C@]1(NC(=O)[C@@H]1C[C@@H]2CN1C(=O)[C@H](C(C)C)NC(=O)OCCC/C=C/c1cccc3c1CN(C3)C(=O)O2)C(=O)NS(=O)(=O)C1CC1 | 28 nM |
| C=C[C@@H]1C[C@]1(NC(=O)[C@@H]1C[C@@H]2CN1C(=O)[C@H](C(C)(C)C)NC(=O)OCC/C=C/c1cccc3c1CN(C3)C(=O)O2)C(=O)NS(=O)(=O)C1CC1 | 390 nM |

Test system: not listed separately
Experiment: Drug level in Sprague-Dawley rat liver at 5 mg/kg, po after 4 hrs by LC/MS analysis
Assay type: ADME, organism-based
Set-up: dose 5 mg/kg, route oral
Conditions: read-out: Drug uptake
In short: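 Rats given a single oral dose as a PEG400 solution (2.0 mL/kg). Liver collected at the terminal time point and homogenized in buffer. Drug extracted liquid-liquid and quantified by LC/MS against standards and QCs.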

| Structure (SMILES) | concentration at 4 h |
| --- | --- |
| C=C[C@@H]1C[C@]1(NC(=O)[C@@H]1C[C@@H]2CN1C(=O)[C@H](C1(C)CCCCC1)NC(=O)OCCC/C=C/c1cccc3c1CN(C3)C(=O)O2)C(=O)NS(=O)(=O)C1CC1 | 1600 nM |
| C=C[C@@H]1C[C@]1(NC(=O)[C@@H]1C[C@@H]2CN1C(=O)[C@H](C(C)(C)C)NC(=O)OCCCC/C=C/c1cccc3c1CN(C3)C(=O)O2)C(=O)NS(=O)(=O)C1CC1 | 230 nM |
| C=C[C@@H]1C[C@]1(NC(=O)[C@@H]1C[C@@H]2CN1C(=O)[C@H](C1CCCCC1)NC(=O)OCCC/C=C/c1cccc3c1CN(C3)C(=O)O2)C(=O)NS(=O)(=O)C1CC1 | 2800 nM |
| C=C[C@@H]1C[C@]1(NC(=O)[C@@H]1C[C@@H]2CN1C(=O)[C@H](C(C)(C)C)NC(=O)OCCCCC/C=C/c1cccc3c1CN(C3)C(=O)O2)C(=O)NS(=O)(=O)C1CC1 | 140 nM |
| C=C[C@@H]1C[C@]1(NC(=O)[C@@H]1C[C@@H]2CN1C(=O)[C@H](C(C)(C)C)NC(=O)OCCC/C=C/c1cccc3c1CN(CC3)C(=O)O2)C(=O)NS(=O)(=O)C1CC1 | 3500 nM |

Second part, the compound after the results:

| concentration at 4 h | Structure (SMILES) |
| --- | --- |
| 440 nM | C=C[C@@H]1C[C@]1(NC(=O)[C@@H]1C[C@@H]2CN1C(=O)[C@H](C(C)C)NC(=O)OCCC/C=C/c1cccc3c1CN(C3)C(=O)O2)C(=O)NS(=O)(=O)C1CC1 |
| 460 nM | C=C[C@@H]1C[C@]1(NC(=O)[C@@H]1C[C@@H]2CN1C(=O)[C@H](CCCC)NC(=O)OCCC/C=C/c1cccc3c1CN(C3)C(=O)O2)C(=O)NS(=O)(=O)C1CC1 |

Test system: not listed separately
Experiment: Inhibition of HCV1b BK full length NS3/4A protease expressed in Escherichia coli after 1 hr by time-resolved fluorescence assay
Set-up: species or system Hepatitis C virus (isolate BK)
Conditions: not given
In short: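 Full-length NS3/4A (1b BK or 2a JFH) purified from E. coli. TRF peptide substrate added at 100 nM final. Reaction run 1 h at RT, then quenched with 500 mM MES pH 5.5. Read at ex 340/em 615 nm with 400 μs delay. Ki from a four-parameter fit.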

| Structure (SMILES) | Ki |
| --- | --- |
| C=C[C@@H]1C[C@]1(NC(=O)[C@@H]1C[C@@H]2CN1C(=O)[C@H](C1(C)CCCCC1)NC(=O)OCCC/C=C/c1cccc3c1CN(C3)C(=O)O2)C(=O)NS(=O)(=O)C1CC1 | 0.06 nM |
| C=C[C@@H]1C[C@]1(NC(=O)[C@@H]1C[C@@H]2CN1C(=O)[C@H](C(C)(C)C)NC(=O)OCCCC/C=C/c1cccc3c1CN(C3)C(=O)O2)C(=O)NS(=O)(=O)C1CC1 | 0.03 nM |
| C=C[C@@H]1C[C@]1(NC(=O)[C@@H]1C[C@@H]2CN1C(=O)[C@H](CCCC)NC(=O)OCCC/C=C/c1cccc3c1CN(C3)C(=O)O2)C(=O)NS(=O)(=O)C1CC1 | 0.05 nM |
| C=C[C@@H]1C[C@]1(NC(=O)[C@@H]1C[C@@H]2CN1C(=O)[C@H](C1CCCCC1)NC(=O)OCCC/C=C/c1cccc3c1CN(C3)C(=O)O2)C(=O)NS(=O)(=O)C1CC1 | 0.02 nM |
| C=C[C@@H]1C[C@]1(NC(=O)[C@@H]1C[C@@H]2CN1C(=O)[C@H](C(C)(C)C)NC(=O)OCCCCC/C=C/c1cccc3c1CN(C3)C(=O)O2)C(=O)NS(=O)(=O)C1CC1 | < 0.02 nM |
| C=C[C@@H]1C[C@]1(NC(=O)[C@@H]1C[C@@H]2CN1C(=O)[C@H](C(C)(C)C)NC(=O)OCCC/C=C/c1cccc3c1CN(CC3)C(=O)O2)C(=O)NS(=O)(=O)C1CC1 | 0.15 nM |
| C=C[C@@H]1C[C@]1(NC(=O)[C@@H]1C[C@@H]2CN1C(=O)[C@H](C1CCCC1)NC(=O)OCCC/C=C/c1cccc3c1CN(C3)C(=O)O2)C(=O)NS(=O)(=O)C1CC1 | 0.04 nM |
| C=C[C@@H]1C[C@]1(NC(=O)[C@@H]1C[C@@H]2CN1C(=O)[C@H](C(C)C)NC(=O)OCCC/C=C/c1cccc3c1CN(C3)C(=O)O2)C(=O)NS(=O)(=O)C1CC1 | 0.04 nM |
| C=C[C@@H]1C[C@]1(NC(=O)[C@@H]1C[C@@H]2CN1C(=O)[C@H](C(C)(C)C)NC(=O)OCC/C=C/c1cccc3c1CN(C3)C(=O)O2)C(=O)NS(=O)(=O)C1CC1 | 0.1 nM |

Test system: Hepatitis C virus
Experiment: Antiviral activity against HCV Con1 infected in human HuH7 cells assessed as inhibition of viral replication after 24 hrs by replicon assay in presence of 10% fetal bovine serum
Assay type: functional, organism-based, Hepacivirus hominis
Conditions: Con1, Huh-7, 24 h
In short: as §1

| Structure (SMILES) | IC50 |
| --- | --- |
| C=C[C@@H]1C[C@]1(NC(=O)[C@@H]1C[C@@H]2CN1C(=O)[C@H](C1(C)CCCCC1)NC(=O)OCCC/C=C/c1cccc3c1CN(C3)C(=O)O2)C(=O)NS(=O)(=O)C1CC1 | 4 nM |
| C=C[C@@H]1C[C@]1(NC(=O)[C@@H]1C[C@@H]2CN1C(=O)[C@H](C(C)(C)C)NC(=O)OCCCC/C=C/c1cccc3c1CN(C3)C(=O)O2)C(=O)NS(=O)(=O)C1CC1 | 5 nM |
| C=C[C@@H]1C[C@]1(NC(=O)[C@@H]1C[C@@H]2CN1C(=O)[C@H](C1CCCCC1)NC(=O)OCCC/C=C/c1cccc3c1CN(C3)C(=O)O2)C(=O)NS(=O)(=O)C1CC1 | 3 nM |
| C=C[C@@H]1C[C@]1(NC(=O)[C@@H]1C[C@@H]2CN1C(=O)[C@H](C(C)(C)C)NC(=O)OCCCCC/C=C/c1cccc3c1CN(C3)C(=O)O2)C(=O)NS(=O)(=O)C1CC1 | 3 nM |
| C=C[C@@H]1C[C@]1(NC(=O)[C@@H]1C[C@@H]2CN1C(=O)[C@H](C(C)(C)C)NC(=O)OCCC/C=C/c1cccc3c1CN(CC3)C(=O)O2)C(=O)NS(=O)(=O)C1CC1 | 26 nM |

Continued by falling IC50, values first:

| IC50 | Structure (SMILES) |
| --- | --- |
| 16 nM | C=C[C@@H]1C[C@]1(NC(=O)[C@@H]1C[C@@H]2CN1C(=O)[C@H](C(C)(C)C)NC(=O)OCC/C=C/c1cccc3c1CN(C3)C(=O)O2)C(=O)NS(=O)(=O)C1CC1 |
| 12 nM | C=C[C@@H]1C[C@]1(NC(=O)[C@@H]1C[C@@H]2CN1C(=O)[C@H](C(C)C)NC(=O)OCCC/C=C/c1cccc3c1CN(C3)C(=O)O2)C(=O)NS(=O)(=O)C1CC1 |
| 6 nM | C=C[C@@H]1C[C@]1(NC(=O)[C@@H]1C[C@@H]2CN1C(=O)[C@H](CCCC)NC(=O)OCCC/C=C/c1cccc3c1CN(C3)C(=O)O2)C(=O)NS(=O)(=O)C1CC1 |
| 4 nM | C=C[C@@H]1C[C@]1(NC(=O)[C@@H]1C[C@@H]2CN1C(=O)[C@H](C1CCCC1)NC(=O)OCCC/C=C/c1cccc3c1CN(C3)C(=O)O2)C(=O)NS(=O)(=O)C1CC1 |
